How the values were obtained:
XCGL-1 [1] = experiment: Inhibition of XCGL-1 hemagglutination; type: cell-based, Xenopus laevis; conditions: pig red blood cells; for inhibition of agglutination: 50 nM XCGL-1, millimolar concentrations; for inhibition of hemagglutination by carbohydrates: 25 nM XCGL-1
Procedure, shortened: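 Citrated fresh pig red cells, washed in 20 mM HEPES pH 7.5, 150 mM NaCl, 10 mM CaCl2, used as a 2.5% suspension in a Terasaki plate. Two set-ups: carbohydrates at various concentrations with 25 nM lectin; EDTA or galactose at millimolar concentrations with 50 nM lectin. Plates photographed after 1 h.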

Refolded XCGL-1 CRD = experiment: Inhibition of refolded XCGL-1 CRD hemagglutination by carbohydrates; type: cell-based, Xenopus laevis; conditions: pig red blood cells; for inhibition of hemagglutination at 25 mM: 25 nM XCGL-1, carbohydrate 25 mM; for concentration at which inhibition of hemagglutination was observed: 25 nM XCGL-1
His6 XCGL-1 CRD = experiment: Inhibition of His6 XCGL-1 CRD hemagglutination by carbohydrates; type: cell-based, Xenopus laevis; conditions: pig red blood cells, 25 nM XCGL-1
XCGL-1 [2] = experiment: Competitive elution of XCGL-1 from lactose resin; set-up: species or system Xenopus laevis; conditions: carbohydrate 6.5 mM in binding buffer, western blot
Procedure, shortened: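 Lactose-agarose resin (250 μL) settled in a spin column and washed three times with binding buffer (20 mM HEPES pH 7.5, 150 mM NaCl, 10 mM CaCl2). Protein (250 μL, 0.1 μM) bound for 5 min, then washed three times. Elution with each carbohydrate at 6.5 mM in binding buffer; eluates analysed by western blot.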

His6 XCGL-1 = His6 XCGL-1 (Xenopus laevis, UniProt Q91719); experiment: Inhibition of His6 XCGL-1 hemagglutination by carbohydrates; type: cell-based; conditions: pig red blood cells, 25 nM XCGL-1
Sequence of His6 XCGL-1 (Q91719 18-313): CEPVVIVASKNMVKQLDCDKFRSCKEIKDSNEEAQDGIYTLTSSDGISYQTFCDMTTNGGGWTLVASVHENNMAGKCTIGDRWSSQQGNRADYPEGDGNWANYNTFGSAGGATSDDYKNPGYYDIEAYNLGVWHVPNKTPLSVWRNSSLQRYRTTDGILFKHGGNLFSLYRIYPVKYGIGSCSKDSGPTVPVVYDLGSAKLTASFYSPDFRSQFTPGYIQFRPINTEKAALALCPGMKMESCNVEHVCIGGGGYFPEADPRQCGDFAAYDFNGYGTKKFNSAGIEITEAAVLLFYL
Procedure, shortened: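 Fresh pig blood collected into sodium citrate tubes. Red cells washed in 20 mM HEPES pH 7.5, 150 mM NaCl, 10 mM CaCl2 and used as a 2.5% suspension. Incubated with 25 nM lectin plus carbohydrate at various concentrations in a Terasaki plate. Agglutination photographed after 1 h. MIC is the minimum carbohydrate concentration inhibiting agglutination.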

Row | Compound | inhibition of hemagglutination by carbohydrates (XCGL-1 [1]) | minimum inhibitory concentration (MIC) of hemagglutination (His6 XCGL-1 CRD) | competitive elution of XCGL-1 bound to lactose resin (XCGL-1 [2]) | minimum inhibitory concentration (MIC) of hemagglutination (His6 XCGL-1) | other results
1 | O=C(O)CN(CCN(CC(=O)O)CC(=O)O)CC(=O)O [EDTA] |  |  |  |  | inhibition of agglutination (XCGL-1 [1]): inhibited
2 | CC(=O)N[C@H]1C(O)O[C@H](CO)[C@H](O)[C@@H]1O (stereo partly drawn) [N-acetylgalactosamine, N-acetyl-D-galactosamine] | could not inhibit hemagglutination |  |  |  | 
3 | CC(=O)N[C@@H]1[C@@H](O)[C@H](O)[C@@H](CO)O[C@H]1O [N-acetylglucosamine, N-acetyl-D-glucosamine] | could not inhibit hemagglutination |  |  |  | 
4 | C[C@H](O)[C@@H](O)[C@@H](O)[C@H](O)C=O [fucose, L-fucose] | could not inhibit hemagglutination |  |  |  | 
5 | O=C[C@H](O)[C@@H](O)[C@@H](O)[C@H](O)CO [galactose, D-galactose] |  | 10 mM | able to elute XCGL-1 competitively | 15 mM | inhibition of agglutination (XCGL-1 [1]): inhibited; inhibition of hemagglutination at 25 mM (Refolded XCGL-1 CRD): not efficient at inhibiting hemagglutination
6 | OC[C@H]1OC(O)[C@H](O)[C@@H](O)[C@@H]1O (some centres unmarked) [glucose] | could not inhibit hemagglutination |  |  |  | 
7 | OC[C@H]1O[C@@H](O[C@H]2[C@H](O)[C@@H](O)[C@H](O)O[C@@H]2CO)[C@H](O)[C@@H](O)[C@H]1O [lactose, β-D-Gal-(1→4)-D-Glc] |  | 10 mM | able to elute XCGL-1 competitively | 15 mM | concentration at which inhibition of hemagglutination was observed (Refolded XCGL-1 CRD): > 20 mM
8 | OC[C@H]1OC(O)[C@@H](O)[C@@H](O)[C@@H]1O (stereo partly drawn) [mannose, D-mannose] | could not inhibit hemagglutination |  |  |  | 
9 | OC[C@H]1O[C@H](OCC2O[C@@H](O)[C@H](O)[C@@H](O)[C@@H]2O)[C@H](O)[C@@H](O)[C@H]1O (stereo partly drawn) [melibiose, α-D-Gal-(1→6)-D-Glc] |  | 10 mM | able to elute XCGL-1 competitively | 15 mM | concentration at which inhibition of hemagglutination was observed (Refolded XCGL-1 CRD): > 20 mM
10 | CC(=O)N[C@H]1C(O)O[C@H](CO)[C@H](O)[C@@H]1O[C@H]1O[C@H](CO)[C@H](O)[C@H](O)[C@H]1O (stereo partly drawn) [α-D-Gal-(1→3)-D-GalNAc] |  | 2.5 mM | able to elute XCGL-1 competitively | 5 mM | inhibition of hemagglutination at 25 mM (Refolded XCGL-1 CRD): no inhibition

Source: paper PMC9434060 (Heliyon, 2022)
